# In the library only some 3.7% were active in any assay of this set; here they are far more common.
# EP2 antag: human EP2 receptor antagonists, primary screen, TR-FRET cAMP, C6 glioma cells. C6 glioma cells expressing human EP2; cells stimulated with saturating PGE2. 0.52% of 260,000 active. AID 1422, 2008. Prostaglandin E2 receptor EP2 subtype (Homo sapiens), P43116. inhibition, % at 25 µM;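 active = percent inhibition above 40 after rounding to a whole number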;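 also: rat C6 glioma host cells with rolipram phosphodiesterase inhibitor present; the protocol text gives 20 µM as final concentration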
# Target sequence (P43116 whole entry, looked up): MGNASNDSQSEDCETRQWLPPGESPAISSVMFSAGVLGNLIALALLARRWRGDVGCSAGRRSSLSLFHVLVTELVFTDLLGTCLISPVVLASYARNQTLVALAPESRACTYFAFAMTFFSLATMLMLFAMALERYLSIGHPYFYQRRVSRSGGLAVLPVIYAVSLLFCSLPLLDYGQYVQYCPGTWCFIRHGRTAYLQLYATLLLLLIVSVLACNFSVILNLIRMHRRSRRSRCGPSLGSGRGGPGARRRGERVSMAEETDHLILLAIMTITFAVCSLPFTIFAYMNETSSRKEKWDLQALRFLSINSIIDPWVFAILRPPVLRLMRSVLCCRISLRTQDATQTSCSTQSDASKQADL
# OX1R antag-1: OX1R (HCRTR1) antagonists, primary screen, fluorescence, CHO/OX1R cells, Fluo-8 calcium, orexin A. Orexin/Hypocretin receptor type 1 (Homo sapiens), O43613. Fluo-8 calcium fluorescence. inhibition, % at 5 µM. 0.43% of 330,000 active. AID 434989, 2010;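 active = inhibition above its plate's threshold, mean inhibition of all tested compounds on the plate plus 3 SD, cut at about 37% in these data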;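 also: 0% = orexin A challenge wells and 100% = SB-334867-A antagonist wells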
# OX1R antag-2: antagonists of human orexin 1 receptor (OX1R); Orexin/Hypocretin receptor type 1 (Homo sapiens), O43613; OX1R-expressing cells, FRET antagonist read-out; inhibition, % at 6.6 µM; 1.8% of 330,000 active; AID 485270, 2010; in the data active = inhibition mostly above about 38%, no sharp cut-off; inactive = mostly below about 40%;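 also: 0% = agonist challenge alone and 100% = reference antagonist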
# CHO parental Ca: ATP-evoked calcium signal inhibitors, parental CHO, primary screen, counter-screen for OX1R antagonist project, cell-based, fluorescence, Fluo-8 calcium dye | parental CHO-K1, ATP-induced calcium, Fluo-8 fluorescence | 0.63% of 330,000 active | inhibition, % at 5.6 µM;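 active = inhibition above that plate's mean sample inhibition plus 3 SD, cut at about 26% in these data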;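 also: 0% = ATP-challenged DMSO wells and 100% = DMSO wells without ATP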
#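 Material: Parental CHO cells | Reagent: ATP | Compound dosing: Single nominal dose of 5.6 µM per compound | Detection: Intracellular calcium via Fluo-8 no-wash fluorescent dye | Read-out: % inhibition of ATP-induced calcium mobilization | Benchmarks: Low control ATP plus DMSO, high control DMSO only | Replicates: Singlicate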
# GPR7 antag: GPR7 receptor antagonists, primary screen, cell-based, fluorescence, single concentration | inhibition, % at 4.4 µM | GPR7-expressing cells, fluorescence antagonist assay | AID 1861, 2009 | Neuropeptides B/W receptor type 1 (Homo sapiens), P48145 | 1.1% of 290,000 active; in the data active = inhibition above about 16%, passing the limit was not always enough;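 also: cells stimulated with the agonist NPW; 0% = agonist with vehicle and 100% = vehicle without agonist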
# EP2 modulator: EP2 receptor modulators, cAMP readout, primary screen, cell-based, HTRF cAMP, PGE2 stimulation; induction, % at 25 µM; AID 940, 2007; EP2-expressing cells, cAMP HTRF FRET, PGE2 co-stimulation; 0.83% of 260,000 active; Prostaglandin E2 receptor EP2 subtype (Homo sapiens), P43116;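 active = compounds whose cAMP rise, as percent of the full-agonist control response, exceeds 60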;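 also: rat C6 glioma line stably carrying human EP2 under a CMV promoter; the protocol text gives 20 µM as final concentration; 100% = response of wells given 1 µM PGE2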
# OX1R HTRF confirm: OX1R (HCRTR1) antagonists, confirmation, cell-based, HTRF | shares compounds with OX1R antag-2 | OX1R-expressing cells, HTRF antagonist assay | inhibition, % at 6.6 µM | 49% of 1,800 active | AID 492964, 2010; in the data active = inhibition above about 55%;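 also: CHO cells expressing OX1R stimulated with orexin A at about EC80; 0% = agonist challenge alone and 100% = reference antagonist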
# CHO-K1 HTRF: signal inhibition in parental CHO-K1 cells, counter-screen for OX1R antagonist project, cell-based, HTRF; shares compounds with OX1R antag-2; HTRF counterscreen; inhibition, % at 6.6 µM; 48% of 1,800 active; AID 493232, 2011; in the data active = inhibition above about 17%;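 also: 0% = agonist challenge with vehicle and 100% = vehicle alone without agonist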
# Starred values were filed as active, the others as inactive; nt = no result shown; + = active, no number.
SMILES,EP2 antag,OX1R antag-1,OX1R antag-2,CHO parental Ca,GPR7 antag,EP2 modulator,OX1R HTRF confirm,CHO-K1 HTRF
Cc1nn(-c2ccccc2)c2[nH]c(=O)c(CNCCCN(C)c3ccccc3)cc12,10,nt,nt,nt,nt,-16,nt,nt
O=C(NCc1ccco1)Nc1ccc2nsnc2c1,17,-15,96*,-3,-4,-21,25,1
O=C(CSc1nc2ccccc2c(=O)n1-c1ccc(F)cc1)Nc1ccc2c(c1)CCC2,3,-9,15,-14,-8,34,nt,nt
N#Cc1c(-c2ccccc2)c(-c2ccccc2)nn(CC(=O)NNC(=O)Nc2ccccc2)c1=O,nt,-21,34,-5,7,33,nt,nt
O=C(CS(=O)c1ccc(C(F)(F)F)cc1[N+](=O)[O-])Oc1ccccc1 (stereo unspecified),15,-7,86*,-14,14,-20,47,13
O=C1c2ccc([N+](=O)[O-])cc2C(=O)N1c1ccc([N+](=O)[O-])cn1,nt,2,95*,12,nt,nt,41,63*
C[C@@H](C(=O)Nc1ccc2ccccc2c1)[C@H]1C[C@]1(C)[C@H](NC(=O)c1cccnc1)c1ccccc1,7,26,80*,-31,17,-27,72*,-4
O=C1CNC(=S)N1CCCn1ccnc1,4,-12,27,2,-6,-18,nt,nt
O=C(COC(=O)c1ccc([N+](=O)[O-])s1)NCc1ccc(F)cc1,18,-9,89*,-10,-6,-26,46,48*
N#CCCn1c(O)c(N=NC(=O)CNC(=O)c2cccs2)c2ccccc21,4,-22,93*,-8,-8,1,38,50*
Cc1nc(N2CCN(c3ccccn3)CC2)c2c(C)c(C(=O)Nc3ccc(Br)cc3C)sc2n1,nt,-27,10,-22,-12,nt,nt,nt
COc1ccc(C(=O)c2c(C(F)(F)F)oc3c2C(=O)c2ccccc2C3=O)cc1OC,25,-15,20,-24,6,-46,nt,nt
COC(=O)/C=C1\N/C(=N\c2nc(C)cc(C)n2)N(c2ccc(C)cc2)C1=O,11,-14,17,-5,-9,33,nt,nt
Cc1cc(C)c2c(=O)[nH]c(SCC(=O)N3CCCCC3)nc2n1,7,3,19,6,5,11,nt,nt
OCCCCCN=c1cc(-c2ccccc2)oc2ccc(Cl)cc12,13,-27,82*,-23,2,-3,54,54*
O=C1c2c([N+](=O)[O-])cc([N+](=O)[O-])cc2S(=O)N1Cc1ccccc1 (stereo unspecified),9,-22,105*,-7,-17,44,40,86*
CC(C)(C)c1ccc(C(=O)OC/C(O)=C(\C#N)c2nc3ccccc3s2)cc1,7,8,27,-3,-5,-7,nt,nt
COc1ccc(C(=O)CN2CCN(CCN3C(=O)c4cccc5cccc(c45)C3=O)CC2)cc1,nt,-32,91*,-23,nt,nt,36,21*
CCOC(=O)CSc1nnc2c3ccccc3nc(C(C)(C)C)n12,8,nt,nt,nt,nt,57,nt,nt
CCOC(=O)C(=O)N=Nc1c(O)[nH]c2ccccc12,6,-1,91*,2,-3,23,46,53*
CCn1c2ccccc2c2cc(NC(=O)COC(=O)c3cccc(S(=O)(=O)NC)c3)ccc21,5,9,25,3,-5,-24,nt,nt
COc1ccc(-n2c(-c3ccc(Br)cc3)c[n+]3c2CCc2ccccc2-3)cc1,4,-23,4,10,19,10,nt,nt
CCC(=O)Nc1ccccc1Nc1cc(C#N)c(C#N)cc1[N+](=O)[O-],20,-17,+,-20,nt,nt,59*,72*
CCCCC(CC)C(=O)Nc1ccc(C#N)cc1 (stereo unspecified),6,-15,5,-15,17,-20,nt,nt
O=C(NCCCCC(NC(=O)c1ccc([N+](=O)[O-])cc1)C(=O)O)c1ccc([N+](=O)[O-])cc1 (stereo unspecified),5,-12,137*,-12,-5,22,37,58*
SMILES,EP2 antag,OX1R antag-1,OX1R antag-2,CHO parental Ca,GPR7 antag,EP2 modulator,OX1R HTRF confirm,CHO-K1 HTRF
OC(c1cccc(Cl)c1)c1nccc2ccccc12 (stereo unspecified),nt,-24,4,-17,-5,nt,nt,nt
O=[N+]([O-])c1cccc(/C=C/c2nc3ccc([N+](=O)[O-])cc3[nH]2)c1,44*,17,102*,19,19,-46,21,1
COC(=O)c1ccc(NC(=O)Nc2ccc(F)cc2)cc1,36,26,64,7,8,-31,nt,nt
COc1ccc(NC(=O)CCC(=O)N/N=C/c2ccc([N+](=O)[O-])s2)cc1,12,-5,81*,-3,0,1,47,45*
CCCn1c(C(CO)Nc2nc(C)cs2)nc2ccccc21 (stereo unspecified),nt,-13,14,1,-7,nt,nt,nt
O=C(CN1C(=O)S/C(=C/c2ccc(N3CCOCC3)cc2)C1=O)N1CCOCC1,3,6,85*,-3,-11,17,41,47*

# Screening results (PubChem)
